Broadly, the pEC50 is the EC50 on a negative log10 scale, so that one unit is a factor of ten. Low values mean a large EC50, high ones a small EC50. For orientation: bioavailability means the share of a dose that reaches the circulation, judged against a reference dose that is usually intravenous. A high value points to good availability. A word on the inhibition: it is the drop in the measured response relative to a control, in per cent. Lower therefore signals little suppression. In general, IC50 refers to the concentration that gives 50% inhibition. A word on the half-life: it is how long it takes for the measured level to halve. A word on the Tmax: it is the time at which the peak concentration occurs. Usually AUC stands for the area under the concentration-time curve, a measure of exposure. The low end stands for less exposure, the high end for more exposure.

From ChEMBL document CHEMBL1134221, “RPR203494 a pyrimidine analogue of the p38 inhibitor RPR200765A with an improved in vitro potency” (Bioorg Med Chem Lett, 2001) come the findings set out here.

pEC50: −log10 of the molar value.

Series [1] is described as follows: Stability (%) in rat liver microsomes. In kind it is ADME. Particulars: read-out: % turnover. (Microsomes from liver hold many membrane-bound enzymes, among them those of drug oxidation.)
Series [2] can be described thus: Inhibitory concentration against lipopolysaccharide induced TNF-alpha release on human monocytes. In kind it is functional. An outline of the steps:
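Adherent human monocytes (100,000 cells/well) are stimulated with LPS (10 ng/mL) for 18 h, with or without compound. Each experiment is run in quadruplicate. TNF-α is measured by sandwich ELISA, and EC50 is calculated for each compound.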

A short description of series [3]: Oral bioavailability in rat. Particulars: in vivo. In kind it is ADME, organism-based. An outline of the steps: (§1)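 Rat pharmacokinetics with the compound given alone: an iv arm at 1 mg/kg and an oral arm at 5 mg/kg. Plasma profiles give Cmax, Tmax, AUC, terminal half-life, total clearance and Vdss. Absolute oral bioavailability is derived by comparing the oral and iv exposures.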

The nature of series [4]: Inhibitory activity against lipopolysaccharide induced TNF-alpha release on human monocytes at a concentration of 300 nM. In kind it is functional.
Series [5] concerns the target T1, MAP kinase p38 (Mus musculus, UniProt P47811+O08911+Q9WUI1+Q9Z1B7). The experiment in a line: Inhibition of murine Mitogen-activated protein kinase p38. In kind it is protein assay. Put shortly: (§2)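 Mouse p38 enzyme at 40 ng/well, run 1 h at room temperature. ATF-2 substrate is coated onto plates. Buffer is 25 mM Hepes pH 7.7 with 25 mM MgCl2, 2 mM dithiothreitol, 1 mM sodium orthovanadate and ATP. Phospho-ATF-2 is detected with phospho-specific primary antibodies. IC50 is given as mean±SEM of repeat experiments (n=3).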

A short description of series [6]: Volume distribution after intravenous administration (1 mg/kg) in rat. The note with it: in vivo, read-out: Vdss. In kind it is ADME, organism-based. An outline of the steps:
as §1

Series [7] in a line: Maximum plasma concentration in Rat at a oral dose of 5 mg/kg. In kind it is ADME, organism-based. Set-up: dose 5 mg/kg, route oral. The note with it: read-out: CPmax. An outline of the steps:
as §1

Series [8] in a line: Terminal half life in Rat at a oral dose of 5 mg/kg. On the set-up: dose 5 mg/kg, route oral. Particulars: in vivo. In kind it is ADME, organism-based. An outline of the steps:
as §1

Series [9] in a line: T max in Rat at a oral dose of 5 mg/kg. In kind it is ADME, organism-based. Particulars: in vivo. On the set-up: dose 5 mg/kg, route oral. Put shortly:
as §1

Series [10] in a line: Area under curve after intravenous administration (1 mg/kg) in rat. In kind it is ADME, organism-based. The note with it: in vivo. An outline of the steps: as §1
Series [11] can be described thus: Terminal half life after intravenous administration (1 mg/kg) in rat. In kind it is ADME, organism-based. The note with it: in vivo. Put shortly:
as §1

Series [12] is described as follows: Area under curve in Rat at a oral dose of 5 mg/kg. In kind it is ADME, organism-based. On the set-up: dose 5 mg/kg, route oral. The note with it: in vivo. An outline of the steps: as §1
Series [13] is described as follows: Plasma clearance after intravenous administration (1 mg/kg) in rat. In kind it is ADME, organism-based. Particulars: read-out: Clp (converted). Put shortly:
as §1

A short description of series [14]: Oral Bioavailability after intravenous administration (1 mg/kg) in rat. In kind it is ADME, organism-based. The note with it: in vivo, 5 mg/kg, in the assay text read “oral administration (5 mg/kg)” for “intravenous administration (1 mg/kg)”. Put shortly: as §1
The target in series [15] is T1, MAP kinase p38. In words: Inhibitory activity against p38 kinase (40 ng/well) was determined in mouse. An outline of the steps:
as §2

`COc1cccc(Nc2nccc(-c3[nH]c([C@H]4OC[C@](C)(C(=O)N5CCOCC5)CO4)nc3-c3ccc(F)cc3)n2)c1`: the metabolised in [1] was determined as 54.1%. Also, in series [2], the pEC50 was 7.48. This compound displayed a bioavailability in series [3] of 6%.

Consider `C[C@]1(C(=O)N2CCOCC2)CO[C@H](c2nc(-c3ccc(F)cc3)c(-c3ccnc(NCc4cccs4)n3)[nH]2)OC1`, for which, in [1], the metabolised worked out at 92%. The compound further had a pEC50 in series [2] of 7.15.

Consider `CNc1nccc(-c2[nH]c([C@H]3OC[C@](C)(C(=O)N4CCOCC4)CO3)nc2-c2ccc(F)cc2)n1`, for which, in series [1], the metabolised is 8.1%. This compound returned an inhibition at 0.3 µM in series [4] of 38%.

On to `C[C@]1(C(=O)N2CCOCC2)CO[C@H](c2nc(-c3ccc(F)cc3)c(-c3ccnc(NCc4ccc(F)cc4)n3)[nH]2)OC1`, for which the metabolised in series [1] was 44.6%. Moreover, the negative-log EC50 (pEC50) in [2] is 7.21.

Take `C[C@]1(C(=O)N2CCOCC2)CO[C@H](c2nc(-c3ccc(F)cc3)c(-c3ccnc(NCCC(=O)O)n3)[nH]2)OC1`: the metabolised in [1] was determined as 3.5%. This compound came in with an inhibition at 0.3 µM in series [4] of 6%.

In the case of `C[C@]1(C(=O)N2CCOCC2)CO[C@H](c2nc(-c3ccc(F)cc3)c(-c3ccnc(NCC(=O)O)n3)[nH]2)OC1`, the negative-log EC50 (pEC50) in series [2] was less than 5.00.

On to `C[C@]1(C(=O)N2CCOCC2)CO[C@H](c2nc(-c3ccc(F)cc3)c(-c3ccnc(NCCO)n3)[nH]2)OC1`, for which the metabolised in [1] came out at 18%. In [2], the pEC50 was 6.50.

In [2], `COCCCNc1nccc(-c2[nH]c([C@H]3OC[C@](C)(C(=O)N4CCOCC4)CO3)nc2-c2ccc(F)cc2)n1` gave a negative logarithm of the EC50 (pEC50) of 7.27. The compound further returned an IC50 on MAP kinase p38 [5] of 7 nM. This compound also returned a bioavailability in [3] of 15%.

Turning to `C[C@]1(C(=O)N2CCOCC2)CO[C@H](c2nc(-c3ccc(F)cc3)c(-c3ccnc(NCC4CC4)n3)[nH]2)OC1`, the metabolised in series [1] was 87%. The same compound had a negative logarithm of the EC50 (pEC50) in [2] of 7.16.

Turning to `CCCNc1nccc(-c2[nH]c([C@H]3OC[C@](C)(C(=O)N4CCOCC4)CO3)nc2-c2ccc(F)cc2)n1`, the pEC50 in [2] was 6.91.

Compound `C[C@]1(C(=O)N2CCOCC2)CO[C@H](c2nc(-c3ccc(F)cc3)c(-c3ccnc(Nc4ccncc4)n3)[nH]2)OC1` showed a pEC50 in series [2] of 7.39.

For the compound `C[C@]1(C(=O)N2CCOCC2)CO[C@H](c2nc(-c3ccc(F)cc3)c(-c3ccnc(NC4CC4)n3)[nH]2)OC1`, in series [6], the Vd amounted to 1.2 L/kg. Moreover, the Cmax in series [7] was found to be 620 ng/mL. Besides, the half-life was 1.4 h in series [8] and 1.2 h in series [11]. Further, the metabolised in series [1] is 43.6%. Besides, in series [9], the time to peak (Tmax) was determined as 0.5 h. In [2], this compound gave a pEC50 of 7.22. The compound also showed an IC50 on MAP kinase p38 [5] of 9 nM. The AUC was 580 ng·h/mL in series [10] and 1390 ng·h/mL in [12]. Also, the bioavailability came to 29% in series [3] and 48% in [14]. Further, the clearance in series [13] was 30 mL/min/kg.

Turning to `C[C@]1(C(=O)N2CCOCC2)CO[C@H](c2nc(-c3ccc(F)cc3)c(-c3ccnc(N4CCCCC4)n3)[nH]2)OC1`, the metabolised in series [1] came out at 99%. Besides, the inhibition at 0.3 µM in series [4] was 26%.

Consider `CN(C)CCCNc1nccc(-c2[nH]c([C@H]3OC[C@](C)(C(=O)N4CCOCC4)CO3)nc2-c2ccc(F)cc2)n1`, for which the metabolised in series [1] is 18%. In addition, 0.3 µM produced 27% inhibition in series [4].

Consider `COc1ccc(CNc2nccc(-c3[nH]c([C@H]4OC[C@](C)(C(=O)N5CCOCC5)CO4)nc3-c3ccc(F)cc3)n2)cc1`, for which the metabolised in series [1] is 23.9%. In addition, the negative logarithm of the EC50 (pEC50) in series [2] was 7.31. In series [3], this compound came in with a bioavailability of 1%.

As to `CN(C)CCNc1nccc(-c2[nH]c([C@H]3OC[C@](C)(C(=O)N4CCOCC4)CO3)nc2-c2ccc(F)cc2)n1`, the metabolised in [1] was 29%. The same compound had a pEC50 in series [2] of 6.24.

For the compound `C[C@]1(C(=O)N2CCOCC2)CO[C@H](c2nc(-c3ccc(F)cc3)c(-c3ccnc(NCc4ccccc4)n3)[nH]2)OC1`, the metabolised in series [1] was 68%. The negative logarithm of the EC50 (pEC50) in [2] was 7.92. This compound returned an IC50 against MAP kinase p38 [5] of 5 nM. Moreover, the bioavailability in series [3] stood at 24%.

On to `C[C@]1(C(=O)N2CCOCC2)CO[C@H](c2nc(-c3ccc(F)cc3)c(-c3ccnc(N)n3)[nH]2)OC1`, for which the metabolised in series [1] came to 17.6%. The compound further had an inhibition at 0.3 µM in series [4] of 39%.

On to `C[C@@H](Nc1nccc(-c2[nH]c([C@H]3OC[C@](C)(C(=O)N4CCOCC4)CO3)nc2-c2ccc(F)cc2)n1)c1ccccc1`, for which, in series [1], the metabolised was found to be 81%. This compound gave a pEC50 in series [2] of 8.00.

`C[C@]1(C(=O)N2CCOCC2)CO[C@H](c2nc(-c3ccc(F)cc3)c(-c3ccnc(Nc4cccnc4)n3)[nH]2)OC1`: the pEC50 in series [2] is 6.64.

In turn, `C[C@]1(C(=O)N2CCOCC2)CO[C@H](c2nc(-c3ccc(F)cc3)c(-c3ccnc(NCCCO)n3)[nH]2)OC1` showed a pEC50 in series [2] of 7.24. The bioavailability in series [3] worked out at 2%.

For `C[C@]1(C(=O)N2CCOCC2)CO[C@H](c2nc(-c3ccc(F)cc3)c(-c3ccnc(NCc4ccccn4)n3)[nH]2)OC1`, the metabolised in series [1] came to 25%. In [2], the negative-log EC50 (pEC50) was 7.35. In [3], this compound gave a bioavailability of 25%.

`C[C@H](Nc1nccc(-c2[nH]c([C@H]3OC[C@](C)(C(=O)N4CCOCC4)CO3)nc2-c2ccc(F)cc2)n1)c1ccccc1`: the metabolised in series [1] worked out at 71%. This compound also had a pEC50 in series [2] of 8.82. The same compound showed a bioavailability in series [3] of 10%.

For `C=CCNc1nccc(-c2[nH]c([C@H]3OC[C@](C)(C(=O)N4CCOCC4)CO3)nc2-c2ccc(F)cc2)n1`, the metabolised in series [1] was determined as 89.1%. In series [2], this compound showed a negative logarithm of the EC50 (pEC50) of 6.96.

Take `C[C@]1(C(=O)N2CCOCC2)CO[C@H](c2nc(-c3ccc(F)cc3)c(-c3ccnc(NCCC#N)n3)[nH]2)OC1`: in [4], the inhibition at 0.3 µM is 28%.

As for `CN(C)c1nccc(-c2[nH]c([C@H]3OC[C@](C)(C(=O)N4CCOCC4)CO3)nc2-c2ccc(F)cc2)n1`, the metabolised in series [1] came to 40.7%. The compound further gave an inhibition at 0.3 µM in series [4] of 8%.

`C[C@]1(C(=O)N2CCOCC2)CO[C@H](c2nc(-c3ccc(F)cc3)c(-c3ccnc(Nc4ccccc4)n3)[nH]2)OC1`: the metabolised in series [1] worked out at 51%. The compound further showed a pEC50 in series [2] of 7.27. The compound also showed an IC50 at MAP kinase p38 [15] of 16 nM. In [3], this compound gave a bioavailability of 29%.

Take `C[C@]1(C(=O)N2CCOCC2)CO[C@H](c2nc(-c3ccc(F)cc3)c(-c3ccnc(NC4CCCCC4)n3)[nH]2)OC1`: in series [1], the metabolised was determined as 98.6%. Moreover, in series [2], the negative logarithm of the EC50 (pEC50) was 7.62.
